Laboratory results as given in PubChem BioAssay.
Results filed as inconclusive are left out.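 The calls were made as follows, unless noted: active = inhibition over a set limit, the all-compound mean plus 3 SD, in both replicate runs; inconclusive = over that limit in just one replicate run; inactive = at or under that limit in both runs.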

Assays:
[1] = S. cerevisiae growth inhibition in permissive medium (OD615), pilot counter-assay for S. cerevisiae lifespan shortening project, permissive growth control (AID 705;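 active = growth inhibition above 25% in both replicates, a cutoff set 3 SD above the mean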); conditions: OD615, 24 h, at 10 µM, stronger effect = higher value
Summary of the method: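 System: Engineered DeaD yeast | Buffer or medium: SC raffinose/galactose permissive medium | Incubation: Cells pre-grown 4 h, then 24 h compound exposure, 30 °C humidified | Measured by: Absorbance (optical density) at 615 nm | Read-out: Reduction in yeast growth (OD615)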

[2] = S. cerevisiae growth inhibition in restrictive medium, OD615, pilot screen, restrictive growth control, yeast lifespan reduction project (AID 706;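 active = growth inhibition above a set limit, 3 SD over mean compound inhibition, in both replicates, cut at about 43% in these data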;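 also: modified DeaD lifespan yeast strain shifted to restrictive glucose medium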); conditions: OD615, 48 h, at 10 µM, stronger effect = higher value
Summary of the method: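 Material: modified S. cerevisiae; Medium: glucose-based CSMM-D restrictive medium; Compound dosing: one concentration, 10 µM final, 0.25% DMSO; Incubation: 48 h compound exposure at 30 °C; Measured by: OD615.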

[3] = doxorubicin toxicity protection in MRP-1 cells – H69AR cells, CellTiter-Glo, duplicate, MRP-1 activator project, pilot screen (AID 807;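 active = viability increase at or above a cutoff of the median across tested compounds plus 3 SD, cut at about 8.5% in these data, passing the limit was not always enough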;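 also: compound pretreatment 18-22 h then 72 h combined with doxorubicin; 0% = doxorubicin alone and 100% = vehicle without doxorubicin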); conditions: H69AR viability with doxorubicin, CellTiter-Glo luminescence; at 10 µM; stronger effect = higher value
[4] = viability of HCT116 without oncogenic beta-catenin – human colon tumor cells, pilot screen (AID 823;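 active = cell viability at or below a set limit in both duplicate runs, the limit being the all-compound median minus 4 SD, cut at about 23% in these data, passing the limit was not always enough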;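 also: 0% = wells killed by 20 µM Hyamine and 100% = untreated DMSO cell wells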); conditions: HCT116 beta-catenin knockout viability, CellTiter-Glo, 60 h; at 10 µM; stronger effect = lower value
[5] = viability of PTEN-null HCT116 cells – cell-based, HCT116 clonal line, CellTiter-Glo, pilot screen (AID 824;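 active = viability at or below 27.92% in each of two runs, the all-compound median minus 4 SD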;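 also: 0% = 20 µM Hyamine control and 100% = vehicle cell control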); conditions: HCT116 PTEN-deleted viability, 60 h, at 10 µM, stronger effect = lower value
[6] = RAM pathway blockade in budding yeast – dse1pr::URA3 reporter, 5-FOA selection, pilot screen (AID 869);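 also: 0% = DMSO wells with no growth and 100% = 10 µM 1-NA-PP1 with full growth; RAM network block rescues cells from 5-FOA so hits raise OD615 growth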; conditions: S. cerevisiae dse1pr::URA3 5-FOA growth, OD615, 2 d; at 10 µM; stronger effect = higher value; strain carries analog-sensitive mutant Cbk1 kinase
[7] = RAM signaling pathway blockade in yeast – S. cerevisiae, Pdr1DBD-CYC8 efflux-inhibited sensitized strain, primary screen (AID 1298;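 active = RAM network inhibition above 8.4% in each of two replicates, 3 SD over the compound average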;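 also: 0% = DMSO untreated cells without growth and 100% = 10 µM 1-NA-PP1 full growth; higher means more yeast growth rescued from 5-FOA killing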); conditions: S. cerevisiae cbk1-as DSE1-URA3 strain, 5-FOA growth OD615, 2 d; at 50 µM; stronger effect = higher value

c1ccc2c(c1)OCC(c1csc3ncnc(N4CCOCC4)c13)O2 (stereo not drawn)
inactive: growth inhibition [1] -14.1% | growth inhibition [2] -9.32% | viability increase [3] -3.2% | viability [4] 94.4% | viability [5] 75.7% | inhibition [6] 1.26% | RAM network inhibition [7] 8.63%

Fc1cccc(CSc2nc3ccncc3[nH]2)c1
inactive: growth inhibition [1] -13.4% | growth inhibition [2] -9.72% | viability increase [3] -0.81% | viability [4] 94.9% | viability [5] 79.7% | inhibition [6] 1.6% | RAM network inhibition [7] 7.53%

O=C1CC(C(=O)Nc2nccs2)C(c2ccccc2)O1 (stereo not drawn)
inactive: growth inhibition [1] -4.84% | growth inhibition [2] -14.8% | viability increase [3] -0.76% | viability [4] 107% | viability [5] 99.3% | inhibition [6] 0.94% | RAM network inhibition [7] 0.09%

COc1ccc(C2/C(=C(/O)c3ccc(F)cc3)C(=O)C(=O)N2CCCN(C)C)cc1 (stereo not drawn)
inactive: growth inhibition [1] -5.9% | growth inhibition [2] -4.55% | viability increase [3] -2.11% | viability [4] 104% | viability [5] 98.1% | inhibition [6] 0.345% | RAM network inhibition [7] 2.49%

CCOc1ccc(-c2nc(CSCC(=O)N3CCN(C(=O)c4ccco4)CC3)c(C)o2)cc1
inactive: growth inhibition [1] -0.515% | growth inhibition [2] 26% | viability increase [3] -2.43% | viability [4] 81.9% | viability [5] 90.4% | inhibition [6] 0.525% | RAM network inhibition [7] 10.9%

CCCS(=O)(=O)n1nc(-c2ccc(OC)cc2OC)cc1N
inactive: growth inhibition [1] -6.52% | growth inhibition [2] -22.5% | viability increase [3] -2.51% | viability [4] 101% | viability [5] 102% | inhibition [6] -0.255% | RAM network inhibition [7] 4.63%

Cc1nn(C)c(C)c1S(=O)(=O)N(CC(=O)Nc1nccs1)c1ccc(C(C)C)cc1
inactive: growth inhibition [1] -0.91% | growth inhibition [2] -7.29% | viability increase [3] -4.04% | viability [4] 99% | viability [5] 90.5% | inhibition [6] 2.3% | RAM network inhibition [7] 2.72%

Clc1ccc(C=NC23CN4CN(CN(C4)C2)C3)cc1
inactive: growth inhibition [1] 8.77% | growth inhibition [2] 6.34% | viability increase [3] -1.39% | viability [4] 102% | viability [5] 90.3% | inhibition [6] 1.11% | RAM network inhibition [7] 0.19%

COc1ccc(N(C)S(=O)(=O)c2cccc(C(=O)NC3=NCCS3)c2)cc1
inactive: growth inhibition [1] -4.93% | growth inhibition [2] -1.7% | viability increase [3] -1.55% | viability [4] 91.6% | viability [5] 89.8% | inhibition [6] 1.13% | RAM network inhibition [7] 2.28%

COc1ccc(C2C3=C(CC(C)(C)CC3=O)Nc3c2c(=O)[nH]c(=O)n3Cc2ccccc2)cc1 (stereo not drawn)
inactive: growth inhibition [1] -7% | growth inhibition [2] 6.84% | viability increase [3] -2.53% | viability [4] 89.5% | viability [5] 74.5% | inhibition [6] 1.65% | RAM network inhibition [7] 6.38%

COc1ccc(NC(=O)C2CCCN(S(=O)(=O)c3cccnc3)C2)c(OC)c1 (stereo not drawn)
inactive: growth inhibition [1] -9.3% | growth inhibition [2] -2.6% | viability increase [3] 1.08% | viability [4] 104% | viability [5] 97.1% | inhibition [6] 1.57% | RAM network inhibition [7] -0.22%

COc1ccc(C(=O)N2CCN(C(=O)c3ccco3)CC2)cc1
inactive: growth inhibition [1] 1.98% | growth inhibition [2] 6.93% | viability increase [3] -2.64% | viability [4] 100% | viability [5] 98.8% | inhibition [6] 1.56% | RAM network inhibition [7] 4.49%

c1cncc(-c2nc3ccccn3c2Nc2ccc3c(c2)OCCO3)c1
inactive: growth inhibition [1] -1.86% | growth inhibition [2] 9.11% | viability increase [3] -2.32% | viability [4] 99.6% | viability [5] 94.4% | inhibition [6] 1.04% | RAM network inhibition [7] 4.54%

Cc1[nH]c(=O)[nH]c(=O)c1S(=O)(=O)N1CCCC(C(=O)N2CCC(Cc3ccccc3)CC2)C1 (stereo not drawn)
inactive: growth inhibition [1] -7.81% | growth inhibition [2] -8.27% | viability increase [3] 0.94% | viability [4] 100% | viability [5] 101% | inhibition [6] 0.385% | RAM network inhibition [7] 3.66%

COc1ccc(-c2nnc(SCC(=O)NC(C)C)n2CC2CCCO2)cc1OC (stereo not drawn)
inactive: growth inhibition [1] 1.07% | growth inhibition [2] -3.87% | viability increase [3] 0.35% | viability [4] 103% | viability [5] 98.3% | inhibition [6] 1.69% | RAM network inhibition [7] -0.58%

COC(=O)c1cccc(NC(=O)C(C)N2C(=O)c3ccccc3C2=O)c1 (stereo not drawn)
inactive: growth inhibition [1] -16.2% | growth inhibition [2] 10.2% | viability increase [3] -1.25% | viability [4] 93.4% | viability [5] 106% | inhibition [6] 1.77% | RAM network inhibition [7] 2.77%

COc1ccc(NC(=O)C2CCN(S(=O)(=O)c3ccc(OC)c(OC)c3)CC2)c(OC)c1
inactive: growth inhibition [1] -1.19% | growth inhibition [2] 4.12% | viability increase [3] -0.83% | viability [4] 94.7% | viability [5] 88.6% | inhibition [6] 1% | RAM network inhibition [7] 1.41%

CC1=C(C(=O)OCC2CCCO2)C(c2ccccc2)NC(=O)N1 (stereo not drawn)
inactive: growth inhibition [1] -9.26% | growth inhibition [2] -17.9% | viability increase [3] -0.06% | viability [4] 103% | viability [5] 99.8% | inhibition [6] 1.33% | RAM network inhibition [7] -0.93%

O=C(NCc1ccco1)c1ccc2c(c1)N(Cc1ccccc1)C(=O)CS2=O (stereo not drawn)
inactive: growth inhibition [1] -4.13% | growth inhibition [2] 3.41% | viability increase [3] 3.66% | viability [4] 97.8% | viability [5] 82.6% | inhibition [6] 0.885% | RAM network inhibition [7] 1.29%

N#CCCN1CCN(S(=O)(=O)c2ccc(S(=O)(=O)NCc3ccccc3)cc2)CC1
inactive: growth inhibition [1] -3.28% | growth inhibition [2] -15.5% | viability increase [3] 0.18% | viability [4] 96% | viability [5] 100% | inhibition [6] 1.91% | RAM network inhibition [7] 3.5%

Cc1nc2cc(-c3cccc(F)c3)nn2c(C)c1CCC(=O)N1CCN(c2ccccn2)CC1
inactive: growth inhibition [1] -0.315% | growth inhibition [2] 3.5% | viability increase [3] -1.74% | viability [4] 87.2% | viability [5] 77.1% | inhibition [6] 0.32% | RAM network inhibition [7] 4.65%

Cc1ccc2oc(=O)c3cnn(CC(=O)N4CCCCCC4)c3c2c1
inactive: growth inhibition [1] -11% | growth inhibition [2] -0.055% | viability increase [3] -3.69% | viability [4] 82.8% | viability [5] 89.1% | inhibition [6] 1.46% | RAM network inhibition [7] 2.05%

Cc1cc2ccccc2n1CCNC(=O)C(C)C
inactive: growth inhibition [1] -8.34% | growth inhibition [2] -7.54% | viability increase [3] -1.99% | viability [4] 102% | viability [5] 98.7% | inhibition [6] 0.15% | RAM network inhibition [7] 2.1%

Cn1c(C(=O)NCCc2c[nH]c3ccccc23)cc2sccc21
inactive: growth inhibition [1] -2.17% | growth inhibition [2] 12.7% | viability increase [3] -4.58% | viability [4] 95% | viability [5] 88% | inhibition [6] 1.56% | RAM network inhibition [7] 2%
